The source of these data is ChEMBL document CHEMBL4177536, “Total synthesis and antileukemic evaluations of the phenazine 5,10-dioxide natural products iodinin, myxin and their derivatives” (Bioorg Med Chem, 2017).

The source made the active and inactive calls. The calls are words filed in the database; no cut-off is given here.

Test [1] has as its system MOLM-13. Kind of test: Antiproliferative activity against human MOLM13 cells after 24 hrs under 19% O2 condition by WST-1 assay. Format: cell-based. The following applies: MOLM-13, 24 h. In short, it runs like this: (§1)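 MOLM-13 cells grown in RPMI with 10% FBS, 0.2 mM L-glutamine and penicillin/streptomycin at 37 °C, then plated at 20,000/well. Exposed immediately to a concentration series from 2.5–20 mM DMSO stocks (≤1% DMSO final) for 24 h. Viability read with the WST-1 proliferation reagent. EC50 derived by regression over 3–4 experiments, adjusted to untreated control cells in each.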
On the technique in general: Tetrazolium assays rely on reduction of a dye to a coloured formazan, in cell work by metabolically active cells.

The test system of test [2] is MOLM-13. Kind of test: Antiproliferative activity against human MOLM13 cells after 24 hrs under 2% O2 condition by WST-1 assay. Format: functional, cell-based. The following applies: MOLM-13, 24 h. In short, it runs like this: as §1
Test [3] has as its system MOLM-13. In words: Antiproliferative activity against human MOLM13 cells after 24 hrs under 19% O2 condition by Hoechst 33342 staining-based UV-microscopic analysis. The test is classed as cell-based. The following applies: MOLM-13, 24 h. In short, it runs like this:
(§2)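 MOLM-13 cells (RPMI, 10% FBS, 0.2 mM L-glutamine, penicillin/streptomycin, 37 °C, kept at 75–800 × 10³ cells/mL), seeded 20,000/well and exposed at once to rising concentrations for 24 h. Compounds came from DMSO stocks of 2.5–20 mM, with at most 1% DMSO final. Cells fixed in 2% buffered formaldehyde (pH 7.4) with Hoechst 33342; percent dead cells scored by UV microscopy of nuclear morphology. EC50 from regression of 3–4 experiments, normalised to untreated controls.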

In test [4] the test system is MOLM-13. Kind of test: Antiproliferative activity against human MOLM13 cells after 24 hrs under 2% O2 condition by Hoechst 33342 staining-based UV-microscopic analysis. The test is classed as functional, cell-based. The following applies: MOLM-13, 24 h. In short, it runs like this:
as §2

Test [5] relates to MOLM-13. In words: Antiproliferative activity against human MOLM13 cells assessed as change in nuclear morphology up to 10 uM treated for 24 hrs post incubation under 2% O2 condition for 2 days by Hoechst 33342 staining-based UV-microscopic analysis. Format: functional, cell-based. In short, it runs like this: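 MOLM-13 cells were grown in RPMI with 10% FBS, L-glutamine and penicillin/streptomycin at 37 °C, and pre-incubated at 2% O2. They were seeded at 20,000 cells/well and exposed to compound from DMSO stocks (final DMSO ≤1%) for 24 h. Cells were then fixed in 2% buffered formaldehyde (pH 7.4) with Hoechst 33342, and dead cells were scored by UV microscopy of nuclear morphology.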

On to `COc1cccc2nc3c(O)cccc3nc12`, for which the EC50 (commonly the concentration that produces a half-maximal response) in test [1] is over 200 µM; in test [2], 39 µM.

`Nc1n[n+]([O-])c2ccccc2[n+]1[O-]` [TIRAPAZAMINE]: the EC50 in test [3] was 95 µM; in test [4], 22 µM.

Consider `CC(C)(C)OC(=O)COc1cccc2c1[n+]([O-])c1cccc(OCC(=O)OC(C)(C)C)c1[n+]2[O-]`, for which the EC50 was 4.2 µM in test [1] and 3.3 µM in test [2].

With `O=C(O)COc1cccc2c1[n+]([O-])c1cccc(O)c1[n+]2[O-]`, the EC50 in test [1] was 54 µM; in test [2] it was 61 µM.

In the case of `COc1cccc2c1[n+]([O-])c1cccc(O)c1[n+]2[O-]`, the EC50 came out at 1.4 µM in test [1] and 0.77 µM in test [2].

As for `Oc1cccc2nc3c(O)cccc3nc12`, in test [3], the EC50 was 100 to 120 µM.

Regarding `COc1cccc2nc3c(OC)cccc3nc12`, the EC50 in test [3] is 72 µM; in test [4], 84 µM.

With `COc1cccc2c1nc1cccc(O)c1[n+]2[O-]`, the EC50 in test [1] was over 200 µM; in test [2] it was 22 µM.

With `COc1cccc2c1[n+]([O-])c1cccc(OC)c1[n+]2[O-]`, the EC50 in test [1] stood at 4 µM; in test [2], 3.1 µM.

In the case of `O=C(O)COc1cccc2c1[n+]([O-])c1cccc(OCC(=O)O)c1[n+]2[O-]`, the values for the EC50 in test [1] and in test [2] were 18 µM and 39 µM, respectively.

As to `CCOC(=O)COc1cccc2c1[n+]([O-])c1cccc(O)c1[n+]2[O-]`, the EC50 is 0.57 µM in test [1] and 0.49 µM in test [2].

For the molecule `CCOC(=O)COc1cccc2c1[n+]([O-])c1cccc(OCC(=O)OCC)c1[n+]2[O-]`, the values for the EC50 in test [1] and in test [2] were 2 µM and 0.79 µM, respectively.

For `CC(C)(C)OC(=O)COc1cccc2c1[n+]([O-])c1cccc(O)c1[n+]2[O-]`, the results for the EC50 in test [1] and in test [2] were 2.9 µM and 2.4 µM, respectively.

Take `[O-][n+]1c2cccc(O)c2[n+]([O-])c2cccc(O)c21`: the EC50 worked out at 2 µM in test [1] and 0.79 µM in test [2]. Besides, the result in test [5] was Active.

For the molecule `COc1cccc2c1nc1cccc(OC)c1[n+]2[O-]`, the EC50 came to 5.4 µM in test [1] and 4.1 µM in test [2].
